# From paper PMC3040319 (Pharmaceutical Research, 2010)
# Like-named read-outs stand apart in the source and are kept apart here.
# Columns and labels:
# [1] = test system: primary mouse hepatocytes; assay type: in vitro ADME; conditions: 30 min exposure
# [2] = test system: Oct1+/+ and Oct1-/- mice; experiment: Toxicity study of oxaliplatin in Oct1+/+ and Oct1-/- mice; assay type: in vivo, mouse; conditions: 6 mg/kg i.p. once daily for 5 days
# [3] = Tissue accumulation of platinum in Oct1+/+ and Oct1-/- mice; assay type: in vivo, mouse; conditions: 1 h after 8 mg/kg i.v.
# Summary of the method: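 Male FVB Oct1+/+ and Oct1-/- mice (8 weeks) were given 8 mg/kg in saline i.v. by tail vein and killed 1 h later. Liver, kidney, heart, lung, brain, intestine, spleen and muscle were snap-frozen. Total Pt was measured by ICP-MS in 10–30 mg tissue and reported as nmol/g tissue; plasma was reported in μM.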
structure (smiles),measurement,setting,value
"O=C1[O][Pt]2([NH][C@@H]3CCCC[C@H]3[NH]2)[O]C1=O [oxaliplatin, Oxaliplatin, reference compound]","hepatocellular uptake rate, wild-type as fold of Oct1-/-",[1]; 1 μM,1.8 fold
same,"hepatocellular uptake rate, wild-type as fold of Oct1-/-",[1]; 5 μM,1.4 fold
same,hepatocellular uptake rate,"[1]; hepatocytes from Oct1-/- mice, 1 μM",0.855 ± 0.184 pmol/mg protein/hr
same,hepatocellular uptake rate,"[1]; hepatocytes from Oct1-/- mice, 5 μM",3.97 ± 0.500 pmol/mg protein/hr
same,hepatocellular uptake rate,"[1]; hepatocytes from Oct1 wild-type mice, 1 μM",1.54 ± 0.300 pmol/mg protein/hr
same,hepatocellular uptake rate,"[1]; hepatocytes from Oct1 wild-type mice, 5 μM",5.55 ± 0.384 pmol/mg protein/hr
same,relative body weight loss,[2]; Oct1+/+ mice,15.1%
same,relative body weight loss,[2]; Oct1-/- mice,6.8%
same,liver histopathology examination,[2]; either Oct1+/+ or Oct1-/- mice,no clear sign of liver damage
same,plasma concentration,[3]; Oct1+/+ mice,5.96 ± 0.54 µM
same,plasma concentration,[3]; Oct1-/- mice,6.69 ± 0.62 µM
